Experiments:
[1] = Tested for the inhibitory activity against Glycosomal glyceraldehyde 3-phosphate dehydrogenase (gGAPDH) of Trypanosoma brucei
Summary of the method: (§1)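 Recombinant glycosomal GAPDH overexpressed in E. coli and purified. Started with enzyme. Initial rates compared with a 5% DMSO control; NADH absorbance interference checked without enzyme. IC50 from ≥5 concentrations giving 5–80% inhibition.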

[2] = biological target: Glyceraldehyde-3-phosphate dehydrogenase (Homo sapiens, UniProt P04406); test: Tested for the inhibitory activity against Glycosomal glyceraldehyde 3-phosphate dehydrogenase (gGAPDH) of human erythrocyte
[3] = Tested for the inhibitory activity against Glycosomal glyceraldehyde 3-phosphate dehydrogenase (gGAPDH) of Leishmania mexicana; summary of the method: as §1
[4] = Tested for the inhibitory activity against Glycosomal glyceraldehyd 3-phosphate dehydrogenase (gGAPDH) of Trypanosoma brucei
Summary of the method: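 Recombinant T. brucei gGAPDH expressed in E. coli. Reaction started with enzyme; NADH absorbance read. Activity from initial rates versus a DMSO-only control. IC50 from at least five inhibitor concentrations giving 5–80% inhibition.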

Sequence of Glyceraldehyde-3-phosphate dehydrogenase (P04406 whole entry): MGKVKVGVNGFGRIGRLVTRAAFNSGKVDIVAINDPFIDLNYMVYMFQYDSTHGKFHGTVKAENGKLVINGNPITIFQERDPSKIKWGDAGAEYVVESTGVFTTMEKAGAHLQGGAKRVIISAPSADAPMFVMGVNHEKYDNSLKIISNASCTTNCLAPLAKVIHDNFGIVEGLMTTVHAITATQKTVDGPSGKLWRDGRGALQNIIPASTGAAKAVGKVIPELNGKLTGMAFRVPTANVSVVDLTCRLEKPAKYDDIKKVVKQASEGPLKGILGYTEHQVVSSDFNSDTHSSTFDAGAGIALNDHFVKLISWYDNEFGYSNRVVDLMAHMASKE

Row | SMILES | IC50 [1] [mM] | IC50 [2] [mM] | IC50 [3] [mM] | IC50 [4] [mM]
1 | Nc1ncnc2c1ncn2[C@@H]1O[C@H](CO)[C@@H](O)[C@H]1NC(=O)c1ccccc1 | 6 | > 10 | 3.3 | –
2 | Nc1ncnc2c1ncn2[C@@H]1O[C@H](CO)[C@@H](O)[C@H]1NC(=O)c1cccs1 | 5 | > 10 | 2.4 | –
3 | COc1cccc(C(=O)N[C@@H]2[C@H](O)[C@@H](CO)O[C@H]2n2cnc3c(N)ncnc32)c1 | 2.2 | > 10 | 0.3 | –
4 | Nc1ncnc2c1nc(-c1cccs1)n2[C@@H]1O[C@H](CO)C(O)[C@H]1O (single isomer, unassigned) | – | 1.3 | 0.5 | 0.6

Next, values leading:

Row | IC50 [1] [mM] | IC50 [2] [mM] | IC50 [3] [mM] | IC50 [4] [mM] | SMILES
5 | 10 | 10 | – | – | Nc1ncnc2c1nc(-c1ccccc1)n2[C@@H]1O[C@H](CO)[C@@H](O)[C@H]1O
6 | 8 | > 10 | 6 | – | Cc1nc(N)c2ncn([C@@H]3O[C@H](CO)[C@@H](O)[C@H]3O)c2n1 [2-METHYLADENOSINE]
7 | 100 | 35 | 50 | – | Nc1ncnc2c1ncn2[C@@H]1O[C@H](CO)[C@@H](O)[C@H]1O [ADENOSINE]
